Structures are written as SMILES.

Results on 25 compounds are retold here after ChEMBL document CHEMBL4196040, “Discovery of carbazole carboxamides as novel RORγt inverse agonists” (Eur J Med Chem, 2018).

The target in data set [1] is T1, Nuclear receptor ROR-gamma (Homo sapiens, UniProt P51449).
T1 sequence (P51449 whole entry): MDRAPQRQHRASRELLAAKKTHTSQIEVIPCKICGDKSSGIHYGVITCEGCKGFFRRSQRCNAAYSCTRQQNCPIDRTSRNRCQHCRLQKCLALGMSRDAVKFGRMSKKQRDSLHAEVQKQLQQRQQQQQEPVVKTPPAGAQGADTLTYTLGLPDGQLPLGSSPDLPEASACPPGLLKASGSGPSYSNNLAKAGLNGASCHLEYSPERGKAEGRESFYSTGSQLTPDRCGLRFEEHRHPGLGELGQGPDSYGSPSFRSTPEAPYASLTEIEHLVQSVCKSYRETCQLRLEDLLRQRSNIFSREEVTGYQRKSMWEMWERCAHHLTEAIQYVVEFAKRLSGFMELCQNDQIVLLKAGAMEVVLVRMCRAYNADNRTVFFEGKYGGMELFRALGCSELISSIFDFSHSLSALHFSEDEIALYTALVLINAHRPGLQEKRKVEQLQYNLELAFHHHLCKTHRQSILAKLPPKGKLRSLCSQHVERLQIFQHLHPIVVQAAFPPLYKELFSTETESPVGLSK
Briefly: Inverse agonist activity at APC-labeled RORgammat LBD (unknown origin) assessed as inhibition of N-(2-chloro-6-fluorobenzyl)-N-((20-methoxy-[1,10-biphenyl]-4-yl)methyl)benzenesulfonamide -induced co-activator europium-labeled SRC1 peptide recruitment after 1 hr by LANCE-FRET assay. For orientation: TR-FRET usually uses a lanthanide donor and a delayed reading to cut background.

A short description of data set [2]: Intrinsic clearance in mouse liver microsomes. It counts as ADME, microsome. A general note: Microsomes from liver hold many membrane-bound enzymes, among them those of drug oxidation.
Data set [3] is described as follows: Inhibition of mouse splenocytes-derived CD4+ Th17 cell differentiation assessed as reduction in IL-17 production at 0.3 uM by flow cytometry relative to control. It counts as functional. A digest of the protocol: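 CD4+ T cells were taken from mouse splenocytes by negative selection and skewed to Th17 over 4 days with anti-CD3 0.25 μg/mL, anti-CD28 1 μg/mL, anti-IFN-γ and anti-IL-4 2 μg/mL each, TGF-β 5 ng/mL and IL-6 20 ng/mL. Compound or DMSO was added on day 0. IL-17+ CD4+ cells were measured by intracellular staining and flow cytometry.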
Background: In flow cytometry, cells or beads pass a laser one at a time.

Data set [4] concerns the target T2, Nuclear receptor ROR-gamma (Homo sapiens) (UniProt P51449).
T2 sequence (whole entry): T1 sequence (P51449 whole entry)
Briefly: Agonist activity at APC-labeled RORgammat LBD (unknown origin) assessed as co-activator europium-labeled SRC1 peptide recruitment after 1 hr by LANCE-FRET assay relative to control.

As to `CCn1c2ccc(C(=O)NCc3ccc(S(=O)(=O)CC)cc3)cc2c2ncccc21`, the IC50 – broadly, the concentration needed to halve the response being measured – in data set [1] (read-out: IC50) worked out at 3000 nM.

On to `CCS(=O)(=O)c1ccc(CNC(=O)c2ccc3c(c2)c2ccccc2n3CC2CCC2)cc1`, for which the half-inhibitory concentration (IC50) in data set [1] (read-out: IC50) was 54.9 nM. On the same count and under the same terms, to `CCCn1c2ccccc2c2cc(C(=O)NCc3ccc(S(=O)(=O)CC)cc3)ccc21` belongs 138 nM; to `CCn1c2ccccc2c2cc(NC(=O)Cc3ccc(S(=O)(=O)CC)cc3)ccc21`, 170 nM. For `CCn1c2ccc(Cl)cc2c2cc(C(=O)NCc3ccc(S(=O)(=O)CC)cc3)ccc21`, in data set [1] (read-out: IC50), the IC50 was found to be 58.5 nM. For the same compound, the CLint in data set [2] amounted to 0.197 mL/min/g. The inhibition (commonly how much of the control response was suppressed) at 0.3 µM in data set [3] worked out at 58.8%. With `CCn1c2c(c3cc(C(=O)NCc4ccc(S(=O)(=O)CC)cc4)ccc31)CCC2`, in data set [1] (read-out: IC50), the IC50 came to 1320 nM.

With `CCCS(=O)(=O)c1ccc(CNC(=O)c2ccc3c(c2)c2ccccc2n3CC)cc1`, the IC50 in data set [1] (read-out: IC50) worked out at 1450 nM. In the case of `CCn1c2ccccc2c2cc(C(=O)NCC(C)NC(=O)Cc3ccc(S(=O)(=O)CC)cc3)ccc21` (centres undefined), the IC50 result in data set [1] is “Not Active”. With `CCn1c2ccccc2c2cc(C(=O)NCc3ccc(S(=O)(=O)CC)cn3)ccc21`, the IC50 in data set [1] (read-out: IC50) was 1220 nM. Same read-out and setting: to `CCS(=O)(=O)c1ccc(CNC(=O)c2ccc3[nH]c4ccccc4c3c2)cc1` belongs 5400 nM. For `CCn1c2ccc(C)cc2c2cc(C(=O)NCc3ccc(S(=O)(=O)CC)cc3)ccc21`, the IC50 in data set [1] (read-out: IC50) was 47.8 nM. This compound also displayed a CLint in data set [2] of 0.368 mL/min/g. The inhibition at 0.3 µM in data set [3] was 43.6%.

As to `CCn1c2c(c3cc(C(=O)NCc4ccc(S(=O)(=O)CC)cc4)ccc31)CCCC2`, the IC50 in data set [1] (read-out: IC50) came out at 426 nM. Still for that read-out and setting: next, `CCn1c(C)c(C)c2cc(C(=O)NCc3ccc(S(=O)(=O)CC)cc3)ccc21`: 914 nM. On to `CCn1c2ccc(F)cc2c2cc(C(=O)NCc3ccc(S(=O)(=O)CC)cc3)ccc21`, for which the IC50 in data set [1] (read-out: IC50) was determined as 156 nM. Besides, the CLint in data set [2] is 0.348 mL/min/g. In data set [3], the inhibition at 0.3 µM amounted to 45.9%. `CCS(=O)(=O)c1ccc(CNC(=O)c2ccc3c(c2)c2ccccc2n3CC2CC2)cc1`: in data set [1] (read-out: IC50), the IC50 was 81.9 nM. Same read-out and setting: to `CCS(=O)(=O)c1ccc(CNC(=O)c2ccc3c(c2)c2ccccc2n3CC(C)C)cc1` belongs 69.6 nM. Regarding `CCn1c2ccccc2c2cc(C(=O)NCc3ccc(S(=O)(=O)NC)cc3)ccc21`, the IC50 in data set [1] (read-out: IC50) is 313 nM. Still for that read-out and setting: to `CCS(=O)(=O)c1ccc(CNC(=O)c2ccc3c(c2)c2ccccc2n3C(C)C)cc1` belongs 358 nM. `CCn1c2ccccc2c2cc(C(=O)NCc3ccc(S(=O)(=O)CC)cc3)ccc21`: the IC50 in data set [1] (read-out: IC50) stood at 167 nM. For the same compound, the CLint in data set [2] is 0.305 mL/min/g. In addition, in data set [3], the inhibition at 0.3 µM was 40%. Consider `CCS(=O)(=O)c1ccc(CNC(=O)c2ccc3c(c2)c2ccccc2n3CC2CCCCC2)cc1`, for which the Emax – broadly, the maximal effect, on the per cent scale that the assay sets – in data set [4] came to 54%. The IC50 in data set [1] (read-out: IC50) is 33.5 nM. For the compound `CCn1c2ccccc2c2cc(NC(=O)NCc3ccc(S(=O)(=O)CC)cc3)ccc21`, the IC50 in data set [1] (read-out: IC50) amounted to 16200 nM.

With `CCn1ccc2cc(C(=O)NCc3ccc(S(=O)(=O)CC)cc3)ccc21`, in data set [1] (read-out: IC50), the IC50 stood at 5160 nM.

Turning to `CCn1c2ccccc2c2cc(NC(=O)CNC(=O)Cc3ccc(S(=O)(=O)CC)cc3)ccc21`, the IC50 in data set [1] (read-out: IC50) is 7670 nM.

With `CCn1c2ccccc2c2cc(C(=O)NCc3ccc(S(C)(=O)=O)cc3)ccc21`, in data set [1] (read-out: IC50), the IC50 was 1100 nM. For `CCS(=O)(=O)c1ccc(CNC(=O)c2ccc3c(c2)c2ccccc2n3C)cc1`, the IC50 in data set [1] (read-out: IC50) stood at 566 nM.
